Experimental data reported in ChEMBL document CHEMBL5620363, “HIV-1 protease inhibitors with a P1 phosphonate modification maintain potency against drug-resistant variants by increased interactions with flap residues” (Eur J Med Chem, 2023).

Assays:
[1] = test system: Human immunodeficiency virus 1; assay: (§1) Antiviral activity against DRV-resistant HIV-1 infected in human TZM-bl cells using virus particles harvested from 24 hrs drug-treated human CEM cells infected with virus assessed as reduction in viral infection measured after 48 hrs in TZM-bl cells by Firefly luciferase based assay; type: functional, organism-based; conditions: Human immunodeficiency virus 1, TZM-bl
Summary of the method: (§2)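 Virus stocks grown by infecting 3 × 10^6 CEM cells with virus at 37 °C for 2–3 h, then RPMI with medium changes every 48 h until CPE. Infected CEM cells plated onto five-fold serial inhibitor dilutions in RPMI (top 100 μM).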

[2] = test system: Human immunodeficiency virus 1; assay: Selectivity ratio of EC50 for drug-resistant HIV-1 harboring RT mutation/protease I13V/G16E/V32I/L33F/K45I/M46I/A71V/L76V/V82F/I84V mutant infected in human TZM-bl cells to EC50 for wild-type HIV-1 NL4-3 infected in human TZM-bl cells; type: functional
[3] = test system: Human immunodeficiency virus 1; assay: Antiviral activity against wild-type HIV-1 NL4-3 infected in human TZM-bl cells using virus particles harvested from 24 hrs drug-treated human CEM cells infected with virus assessed as reduction in viral infection measured after 48 hrs in TZM-bl cells by Firefly luciferase based assay; type: functional, organism-based; conditions: Human immunodeficiency virus 1, NL4-3, TZM-bl; summary of the method: as §2
[4] = test system: Human immunodeficiency virus 1; assay: Selectivity ratio of EC50 for drug-resistant HIV-1 harboring protease L10F/V11I/I13V/V32I/L33F/K43T/M46L/I54L/A71V/V82I/I84V/L89M/T91S/Q92R mutant infected in human TZM-bl cells to EC50 for wild-type HIV-1 NL4-3 infected in human TZM-bl cells; type: functional
[5] = test system: Human immunodeficiency virus 1; assay: Selectivity ratio of EC50 for drug-resistant HIV-1 harboring protease L10F/I13V/L33F/K45R/M46I/I47V/I50V/F53L/I54L/I66F/A71V/T74A/L76S/V82I mutant infected in human TZM-bl cells to EC50 for wild-type HIV-1 NL4-3 infected in human TZM-bl cells; type: functional
[6] = test system: Human immunodeficiency virus 1; assay: Selectivity ratio of EC50 for drug-resistant HIV-1 harboring protease L10F/I15V/M46I/I47V/I50V/F53L/A71V/V82I/I84V/L89T mutant infected in human TZM-bl cells to EC50 for wild-type HIV-1 NL4-3 infected in human TZM-bl cells; type: functional
[7] = test system: Human immunodeficiency virus 1; assay: Selectivity ratio of EC50 for DRV-resistant HIV-1 infected in human TZM-bl cells to EC50 for wild-type HIV-1 NL4-3 infected in human TZM-bl cells; type: functional
[8] = test system: Human immunodeficiency virus 1; assay: as §1, with “drug-resistant” for “DRV-resistant”, “HIV-1 harboring protease L10F/L33F/M46I/I47V/I50V/F53L/L63P/A71V/L76S/V82I/I85V/L89I mutant” for “HIV-1”; type: functional, organism-based; conditions: Human immunodeficiency virus 1, TZM-bl
[9] = test system: Human immunodeficiency virus 1; assay: Selectivity ratio of EC50 for drug-resistant HIV-1 harboring protease L10F/L33F/M46I/I47V/I50V/F53L/L63P/A71V/L76S/V82I/I85V/L89I mutant infected in human TZM-bl cells to EC50 for wild-type HIV-1 NL4-3 infected in human TZM-bl cells; type: functional
[10] = test system: Human immunodeficiency virus 1; assay: as §1, with “drug-resistant” for “DRV-resistant”, “HIV-1 harboring protease L10F/I15V/M46I/I47V/I50V/F53L/A71V/V82I/I84V/L89T mutant” for “HIV-1”; type: functional, organism-based; conditions: Human immunodeficiency virus 1, TZM-bl; summary of the method: as §2
[11] = test system: Human immunodeficiency virus 1; assay: Selectivity ratio of EC50 for drug-resistant HIV-1 harboring Gag mutation/protease I13V/G16E/V32I/L33F/K45I/M46I/A71V/L76V/V82F/I84V mutant infected in human TZM-bl cells to EC50 for wild-type HIV-1 NL4-3 infected in human TZM-bl cells; type: functional
[12] = test system: Human immunodeficiency virus 1; assay: as §1, with “drug-resistant” for “DRV-resistant”, “HIV-1 harboring protease L10F/I13V/L33F/K45R/M46I/I47V/I50V/F53L/I54L/I66F/A71V/T74A/L76S/V82I mutant” for “HIV-1”; type: functional, organism-based; conditions: Human immunodeficiency virus 1, TZM-bl; summary of the method: as §2
[13] = test system: Human immunodeficiency virus 1; assay: as §1, with “drug-resistant” for “DRV-resistant”, “HIV-1 harboring Gag mutation/protease I13V/G16E/V32I/L33F/K45I/M46I/A71V/L76V/V82F/I84V mutant” for “HIV-1”; type: functional, organism-based; conditions: Human immunodeficiency virus 1, TZM-bl; summary of the method: as §2
[14] = test system: Human immunodeficiency virus 1; assay: as §1, with “drug-resistant” for “DRV-resistant”, “HIV-1 harboring protease L10F/V11I/I13V/V32I/L33F/K43T/M46L/I54L/A71V/V82I/I84V/L89M/T91S/Q92R mutant” for “HIV-1”; type: functional, organism-based; conditions: Human immunodeficiency virus 1, TZM-bl; summary of the method: as §2
[15] = test system: Human immunodeficiency virus 1; assay: as §1, with “drug-resistant” for “DRV-resistant”, “HIV-1 harboring RT mutation/protease I13V/G16E/V32I/L33F/K45I/M46I/A71V/L76V/V82F/I84V mutant” for “HIV-1”; type: functional, organism-based; conditions: Human immunodeficiency virus 1, TZM-bl; summary of the method: as §2

With `CCC(CC)CN(C[C@@H](O)[C@H](Cc1ccccc1)NC(=O)O[C@H]1CO[C@H]2OCC[C@H]21)S(=O)(=O)c1ccc(OC)cc1` the EC50 [1] was 1600 nM, the “Ratio EC50” value [2] was 83 and the EC50 [3] was 3 nM. The “Ratio EC50” value [4] was 1793, the “Ratio EC50” value [5] was 5567 and the “Ratio EC50” value [6] was 7267. For the same molecule, the “Ratio EC50” value [7] was 533, the EC50 [8] was 800 nM and the “Ratio EC50” value [9] was 267. For the same molecule, the EC50 [10] was 21800 nM, the “Ratio EC50” value [11] was 47 and the EC50 [12] was 16700 nM. For the same molecule, the EC50 [13] was 140 nM, the EC50 [14] was 5380 nM and the EC50 [15] was 250 nM.
